Measured values taken from ChEMBL document CHEMBL1781932 (J Med Chem, 2011).
Converted amounts (≈) assume the structure as drawn.

Columns and labels:
Assay type in all cases: functional
Staphylococcus aureus [1] = assay: Antimicrobial activity against tetracycline-susceptible Staphylococcus aureus isolate 101 by CLSI dilution method
Staphylococcus aureus [2] = assay: Antimicrobial activity against methicillin-, tetracycline-resistant Staphylococcus aureus isolate 161 harboring tetM gene by CLSI dilution method
Staphylococcus aureus [3] = assay: Antimicrobial activity against tetracycline-resistant Staphylococcus aureus isolate 158 harboring tetK gene by CLSI dilution method
Enterococcus faecalis [4] = assay: Antimicrobial activity against tetracycline-susceptible Enterococcus faecalis isolate 103 by CLSI dilution method
Outline: (§1)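 Broth microdilution per CLSI in fresh cation-adjusted Mueller Hinton broth, kept at 4 °C before testing, with defibrinated horse blood added as appropriate. Strains were from ATCC. MIC in µg/mL. Runs were accepted when comparator antibiotics against ATCC quality-control strains fell within recommended ranges.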

Enterococcus faecalis [5] = assay: Antimicrobial activity against tetracycline-resistant Enterococcus faecalis isolate 159 harboring […] gene by CLSI dilution method
Streptococcus pneumoniae [6] = assay: Antimicrobial activity against tetracycline-susceptible Streptococcus pneumoniae isolate 106 by CLSI dilution method; outline: as §1
Streptococcus pneumoniae [7] = assay: Antimicrobial activity against tetracycline-resistant Streptococcus pneumoniae isolate 160 harboring tetM gene by CLSI dilution method
Escherichia coli [8] = assay: Antimicrobial activity against tetracycline-susceptible Escherichia coli isolate 107 by CLSI dilution method; outline: as §1
Escherichia coli [9] = assay: Antimicrobial activity against tetracycline-resistant Escherichia coli isolate 155 harboring tetA gene by CLSI dilution method
Acinetobacter baumannii = assay: Antimicrobial activity against tetracycline-susceptible Acinetobacter baumannii isolate 110 by CLSI dilution method; outline: as §1
Pseudomonas aeruginosa = assay: Antimicrobial activity against tetracycline-susceptible Pseudomonas aeruginosa isolate 111 by CLSI dilution method; outline: as §1
Enterobacter cloacae = assay: Antimicrobial activity against tetracycline-susceptible Enterobacter cloacae isolate 108 by CLSI dilution method; outline: as §1
Klebsiella pneumoniae [10] = assay: Antimicrobial activity against tetracycline-susceptible Klebsiella pneumoniae isolate 109 by CLSI dilution method; outline: as §1
Klebsiella pneumoniae [11] = assay: Antimicrobial activity against tetracycline-resistant Klebsiella pneumoniae isolate 153 harboring tetA gene by CLSI dilution method

SMILES	MIC (Staphylococcus aureus [1]) [µg/mL]	MIC (Staphylococcus aureus [2]) [µg/mL]	MIC (Staphylococcus aureus [3]) [µg/mL]	MIC (Enterococcus faecalis [4]) [µg/mL]	MIC (Enterococcus faecalis [5]) [µg/mL]	MIC (Streptococcus pneumoniae [6]) [µg/mL]	MIC (Streptococcus pneumoniae [7]) [µg/mL]	MIC (Escherichia coli [8]) [µg/mL]	MIC (Escherichia coli [9]) [µg/mL]	MIC (Acinetobacter baumannii) [µg/mL]	MIC (Pseudomonas aeruginosa) [µg/mL]	MIC (Enterobacter cloacae) [µg/mL]	MIC (Klebsiella pneumoniae [10]) [µg/mL]	MIC (Klebsiella pneumoniae [11]) [µg/mL]
CN(C)[C@@H]1C(O)=C(C(N)=O)C(=O)[C@@]2(O)C(O)=C3C(=O)c4c(cc5ccc(CN6CC(O)C6)cc5c4O)C[C@H]3C[C@@H]12	0.5 (≈ 0.91 µM)	4 (≈ 7.28 µM)	1 (≈ 1.82 µM)	0.5 (≈ 0.91 µM)	4 (≈ 7.28 µM)	0.0625 (≈ 0.114 µM)	0.5 (≈ 0.91 µM)	1 (≈ 1.82 µM)	8 (≈ 14.6 µM)	4 (≈ 7.28 µM)	32 (≈ 58.2 µM)	2 (≈ 3.64 µM)	4 (≈ 7.28 µM)	8 (≈ 14.6 µM)
COC1CN(Cc2ccc3cc4c(c(O)c3c2)C(=O)C2=C(O)[C@]3(O)C(=O)C(C(N)=O)=C(O)[C@@H](N(C)C)[C@@H]3C[C@@H]2C4)C1	1 (≈ 1.77 µM)	4 (≈ 7.1 µM)	0.5 (≈ 0.887 µM)	1 (≈ 1.77 µM)	8 (≈ 14.2 µM)	0.0625 (≈ 0.111 µM)	0.5 (≈ 0.887 µM)	2 (≈ 3.55 µM)	16 (≈ 28.4 µM)	2 (≈ 3.55 µM)	> 32	8 (≈ 14.2 µM)	4 (≈ 7.1 µM)	16 (≈ 28.4 µM)
CC(=O)NC1CN(Cc2ccc3cc4c(c(O)c3c2)C(=O)C2=C(O)[C@]3(O)C(=O)C(C(N)=O)=C(O)[C@@H](N(C)C)[C@@H]3C[C@@H]2C4)C1	2 (≈ 3.39 µM)	8 (≈ 13.5 µM)	2 (≈ 3.39 µM)	2 (≈ 3.39 µM)	16 (≈ 27.1 µM)	0.25 (≈ 0.423 µM)	2 (≈ 3.39 µM)	4 (≈ 6.77 µM)	16 (≈ 27.1 µM)	16 (≈ 27.1 µM)	> 32	8 (≈ 13.5 µM)	16 (≈ 27.1 µM)	16 (≈ 27.1 µM)
CN(C)[C@@H]1C(O)=C(C(N)=O)C(=O)[C@@]2(O)C(O)=C3C(=O)c4c(cc5ccc(CN6CC(F)(F)C6)cc5c4O)C[C@H]3C[C@@H]12	1 (≈ 1.76 µM)	1 (≈ 1.76 µM)	1 (≈ 1.76 µM)	1 (≈ 1.76 µM)	1 (≈ 1.76 µM)	2 (≈ 3.51 µM)	4 (≈ 7.02 µM)	> 32	> 32	> 32	> 32	> 32	> 32	> 32
CN(C)[C@@H]1C(O)=C(C(N)=O)C(=O)[C@@]2(O)C(O)=C3C(=O)c4c(cc5ccc(CN(C)S(C)(=O)=O)cc5c4O)C[C@H]3C[C@@H]12	2 (≈ 3.42 µM)	2 (≈ 3.42 µM)	2 (≈ 3.42 µM)	2 (≈ 3.42 µM)	2 (≈ 3.42 µM)	1 (≈ 1.71 µM)	4 (≈ 6.83 µM)	> 32	> 32	> 32	> 32	> 32	> 32	> 32
COCCNCc1ccc2c(N(C)C)c3c(c(O)c2c1)C(=O)C1=C(O)[C@]2(O)C(=O)C(C(N)=O)=C(O)[C@@H](N(C)C)[C@@H]2C[C@@H]1C3	0.5 (≈ 0.841 µM)	8 (≈ 13.5 µM)	0.5 (≈ 0.841 µM)	1 (≈ 1.68 µM)	8 (≈ 13.5 µM)	0.0625 (≈ 0.105 µM)	1 (≈ 1.68 µM)	4 (≈ 6.73 µM)	32 (≈ 53.8 µM)	2 (≈ 3.36 µM)	> 32	16 (≈ 26.9 µM)	16 (≈ 26.9 µM)	32 (≈ 53.8 µM)
CN(C)[C@@H]1C(O)=C(C(N)=O)C(=O)[C@@]2(O)C(O)=C3C(=O)c4c(cc5ccc(F)cc5c4O)C[C@H]3C[C@@H]12	0.5 (≈ 1.04 µM)	0.5 (≈ 1.04 µM)	0.25 (≈ 0.518 µM)	0.25 (≈ 0.518 µM)	0.5 (≈ 1.04 µM)	2 (≈ 4.15 µM)	8 (≈ 16.6 µM)	16 (≈ 33.2 µM)	> 32	4 (≈ 8.29 µM)	> 32	> 32	> 32	> 32
CN(C)[C@@H]1C(O)=C(C(N)=O)C(=O)[C@@]2(O)C(O)=C3C(=O)c4c(c(Cl)c5ccc(F)cc5c4O)C[C@H]3C[C@@H]12	2 (≈ 3.87 µM)	2 (≈ 3.87 µM)	2 (≈ 3.87 µM)	2 (≈ 3.87 µM)	2 (≈ 3.87 µM)	> 32	> 32	> 32	> 32	> 32	> 32	> 32	> 32	> 32
CN(C)c1c2c(c(O)c3cc(F)ccc13)C(=O)C1=C(O)[C@]3(O)C(=O)C(C(N)=O)=C(O)[C@@H](N(C)C)[C@@H]3C[C@@H]1C2	0.25 (≈ 0.476 µM)	1 (≈ 1.9 µM)	0.125 (≈ 0.238 µM)	0.25 (≈ 0.476 µM)	0.25 (≈ 0.476 µM)	2 (≈ 3.81 µM)	4 (≈ 7.61 µM)	> 32	> 32	16 (≈ 30.4 µM)	> 32	> 32	> 32	> 32
CN(C)[C@@H]1C(O)=C(C(N)=O)C(=O)[C@@]2(O)C(O)=C3C(=O)c4c(cc5c(CNC6CC6)cccc5c4O)C[C@H]3C[C@@H]12	2 (≈ 3.75 µM)	16 (≈ 30 µM)	1 (≈ 1.87 µM)	4 (≈ 7.5 µM)	16 (≈ 30 µM)	0.5 (≈ 0.937 µM)	4 (≈ 7.5 µM)	16 (≈ 30 µM)	> 32	4 (≈ 7.5 µM)	> 32	> 32	32 (≈ 60 µM)	> 32
CNc1cccc2c(O)c3c(cc12)C[C@H]1C[C@H]2[C@H](N(C)C)C(O)=C(C(N)=O)C(=O)[C@@]2(O)C(O)=C1C3=O	2 (≈ 4.05 µM)	4 (≈ 8.11 µM)	2 (≈ 4.05 µM)	4 (≈ 8.11 µM)	4 (≈ 8.11 µM)	4 (≈ 8.11 µM)	16 (≈ 32.4 µM)	> 32	> 32	32 (≈ 64.8 µM)	> 32	> 32	> 32	> 32
CN(C)c1ccc2c(O)c3c(cc2c1)C[C@H]1C[C@H]2[C@H](N(C)C)C(O)=C(C(N)=O)C(=O)[C@@]2(O)C(O)=C1C3=O	2 (≈ 3.94 µM)	4 (≈ 7.88 µM)	2 (≈ 3.94 µM)	4 (≈ 7.88 µM)	4 (≈ 7.88 µM)	16 (≈ 31.5 µM)	32 (≈ 63 µM)	> 32	> 32	> 32	> 32	> 32	> 32	> 32
COCCOc1c2c(c(O)c3cc(CN4CCC4)ccc13)C(=O)C1=C(O)[C@]3(O)C(=O)C(C(N)=O)=C(O)[C@@H](N(C)C)[C@@H]3C[C@@H]1C2	0.25 (≈ 0.411 µM)	2 (≈ 3.29 µM)	0.5 (≈ 0.823 µM)	0.5 (≈ 0.823 µM)	2 (≈ 3.29 µM)	0.0313 (≈ 0.0515 µM)	0.25 (≈ 0.411 µM)	2 (≈ 3.29 µM)	32 (≈ 52.7 µM)	4 (≈ 6.58 µM)	> 32	8 (≈ 13.2 µM)	8 (≈ 13.2 µM)	> 32
CNc1c2c(c(O)c3cc(CN4CCC4)ccc13)C(=O)C1=C(O)[C@]3(O)C(=O)C(C(N)=O)=C(O)[C@@H](N(C)C)[C@@H]3C[C@@H]1C2	2 (≈ 3.55 µM)	8 (≈ 14.2 µM)	2 (≈ 3.55 µM)	4 (≈ 7.11 µM)	8 (≈ 14.2 µM)	0.25 (≈ 0.444 µM)	1 (≈ 1.78 µM)	4 (≈ 7.11 µM)	> 32	> 32	> 32	32 (≈ 56.9 µM)	32 (≈ 56.9 µM)	> 32
CN(C)[C@@H]1C(O)=C(C(N)=O)C(=O)[C@@]2(O)C(O)=C3C(=O)c4c(cc5ccc(-c6ccccc6)cc5c4O)C[C@H]3C[C@@H]12	2 (≈ 3.7 µM)	8 (≈ 14.8 µM)	4 (≈ 7.4 µM)	2 (≈ 3.7 µM)	0.5 (≈ 0.925 µM)	> 32	> 32	> 32	> 32	> 32	> 32	> 32	> 32	> 32
CNCc1ccc2cc3c(c(O)c2c1)C(=O)C1=C(O)[C@]2(O)C(=O)C(C(N)=O)=C(O)[C@@H](N(C)C)[C@@H]2C[C@@H]1C3	0.5 (≈ 0.985 µM)	4 (≈ 7.88 µM)	1 (≈ 1.97 µM)	0.5 (≈ 0.985 µM)	4 (≈ 7.88 µM)	0.0625 (≈ 0.123 µM)	1 (≈ 1.97 µM)	1 (≈ 1.97 µM)	16 (≈ 31.5 µM)	4 (≈ 7.88 µM)	16 (≈ 31.5 µM)	2 (≈ 3.94 µM)	4 (≈ 7.88 µM)	8 (≈ 15.8 µM)
CCCNCc1ccc2cc3c(c(O)c2c1)C(=O)C1=C(O)[C@]2(O)C(=O)C(C(N)=O)=C(O)[C@@H](N(C)C)[C@@H]2C[C@@H]1C3	0.5 (≈ 0.934 µM)	2 (≈ 3.73 µM)	0.25 (≈ 0.467 µM)	0.5 (≈ 0.934 µM)	4 (≈ 7.47 µM)	0.0156 (≈ 0.0291 µM)	0.25 (≈ 0.467 µM)	1 (≈ 1.87 µM)	4 (≈ 7.47 µM)	1 (≈ 1.87 µM)	32 (≈ 59.7 µM)	2 (≈ 3.73 µM)	2 (≈ 3.73 µM)	4 (≈ 7.47 µM)
CN(Cc1ccc2cc3c(c(O)c2c1)C(=O)C1=C(O)[C@]2(O)C(=O)C(C(N)=O)=C(O)[C@@H](N(C)C)[C@@H]2C[C@@H]1C3)c1ccccc1	1 (≈ 1.71 µM)	8 (≈ 13.7 µM)	1 (≈ 1.71 µM)	4 (≈ 6.85 µM)	4 (≈ 6.85 µM)	2 (≈ 3.43 µM)	2 (≈ 3.43 µM)	> 32	> 32	> 32	> 32	> 32	> 32	> 32
